What is called inhibition is the percentage by which the read-out fell short of the control. Low values mean little suppression, high ones strong suppression.

Holding throughout (details): Cell membrane
For experiment [1], the target named is Adenosine receptor A2a (Homo sapiens) (UniProt P29274). As to the kind of experiment: Displacement of [3H]ZM2421385 from adenosine A2A receptor expressed in human HeLa cell membranes at 1 uM incubated for 30 mins by scintillation counting method.
In experiment [2] the target is T1, Adenosine receptor A3 (Homo sapiens) (UniProt P0DMS8).
T1 sequence (whole entry): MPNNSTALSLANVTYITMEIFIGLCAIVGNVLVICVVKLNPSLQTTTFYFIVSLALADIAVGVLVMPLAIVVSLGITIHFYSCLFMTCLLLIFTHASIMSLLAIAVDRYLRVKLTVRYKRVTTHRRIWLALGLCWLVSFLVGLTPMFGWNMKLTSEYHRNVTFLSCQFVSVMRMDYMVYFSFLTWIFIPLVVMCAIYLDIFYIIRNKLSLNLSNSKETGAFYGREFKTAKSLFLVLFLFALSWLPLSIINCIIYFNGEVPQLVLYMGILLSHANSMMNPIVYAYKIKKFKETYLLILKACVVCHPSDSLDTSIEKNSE
As to the kind of experiment: Displacement of [3H]NECA from adenosine A3 receptor expressed in human HeLa cell membranes at 1 uM incubated for 180 mins by scintillation counting method. A digest of the protocol: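 hA3AR in HeLa membranes (3 pmol/mg protein) with 10 nM [3H]NECA (KD 8.7 nM); nonspecific binding with 100 μM R-PIA; incubated 180 min at 25 °C, washed, filtered, radioactivity counted.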
(In general: In a radioligand displacement assay an active substance lowers the binding of a labelled ligand.)

Experiment [3] addresses T2, Adenosine receptor A2b (Homo sapiens) (UniProt P29275).
T2 sequence (whole entry): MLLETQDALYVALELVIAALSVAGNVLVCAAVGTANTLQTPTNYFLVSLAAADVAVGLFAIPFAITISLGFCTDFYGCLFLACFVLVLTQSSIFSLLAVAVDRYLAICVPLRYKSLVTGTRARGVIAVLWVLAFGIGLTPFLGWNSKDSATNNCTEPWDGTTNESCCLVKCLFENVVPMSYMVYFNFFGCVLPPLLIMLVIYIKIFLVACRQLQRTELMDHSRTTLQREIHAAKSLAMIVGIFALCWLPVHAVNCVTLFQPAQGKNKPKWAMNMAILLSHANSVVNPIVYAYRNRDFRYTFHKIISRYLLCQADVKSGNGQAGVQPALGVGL
Description: Displacement of [3H]DPCPX from human adenosine A2B receptor expressed in HEK293 cell membranes at 1 uM incubated for 30 mins by scintillation counting method.

Experiment [4] has as its target T3, Adenosine receptor A1 (Homo sapiens) (UniProt P30542).
T3 sequence (whole entry): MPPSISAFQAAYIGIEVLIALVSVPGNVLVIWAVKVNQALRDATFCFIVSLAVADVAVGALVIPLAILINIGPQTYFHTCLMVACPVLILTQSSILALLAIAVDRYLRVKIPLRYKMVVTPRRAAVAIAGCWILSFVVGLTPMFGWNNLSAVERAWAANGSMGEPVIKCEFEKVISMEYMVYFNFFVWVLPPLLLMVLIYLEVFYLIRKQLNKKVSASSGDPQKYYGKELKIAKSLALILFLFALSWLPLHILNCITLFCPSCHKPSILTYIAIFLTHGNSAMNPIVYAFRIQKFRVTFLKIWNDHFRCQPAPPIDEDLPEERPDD
Description: Displacement of [3H]DPCPX from human adenosine A1 receptor expressed in CHO cell membranes at 1 uM incubated for 60 mins by scintillation counting method.

Chain of Adenosine receptor A2a (Homo sapiens) (P29274 whole entry): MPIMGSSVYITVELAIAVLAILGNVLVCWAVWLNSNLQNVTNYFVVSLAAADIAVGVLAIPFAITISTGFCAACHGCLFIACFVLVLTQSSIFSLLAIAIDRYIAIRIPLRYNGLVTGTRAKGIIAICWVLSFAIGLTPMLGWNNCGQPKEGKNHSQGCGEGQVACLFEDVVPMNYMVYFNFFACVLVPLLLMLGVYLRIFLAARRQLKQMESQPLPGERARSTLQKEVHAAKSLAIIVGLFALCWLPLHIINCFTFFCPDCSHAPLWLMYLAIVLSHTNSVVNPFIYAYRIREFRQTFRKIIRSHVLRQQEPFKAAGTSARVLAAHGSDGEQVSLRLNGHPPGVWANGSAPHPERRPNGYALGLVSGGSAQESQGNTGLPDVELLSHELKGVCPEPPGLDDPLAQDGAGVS

As to `CC1=C(c2ncc(C)o2)C(c2cccs2)NC(=O)N1` (racemic), the inhibition in experiment [1] came to 7%; in experiment [2] it was 1%; in experiment [3] (filed as antagonist), 45%; in experiment [4], 21%.
With `CCN(CC)C(=O)C1=C(C)NC(=O)NC1c1ccsc1` (racemic), the inhibition in experiment [1] was found to be 9%; in experiment [2], 35%; in experiment [3], 11%; in experiment [4], 11%.
Consider `CCNC(=O)C1=C(C)NC(=O)NC1c1ccco1` (racemic), for which the inhibition was found to be 1% in experiment [1], 3% in experiment [2], 1% in experiment [3] and 2% in experiment [4].
For `CC1=C(C(=O)SC(C)C)C(c2ccco2)NC(=O)N1` (racemic), the inhibition in experiment [1] was found to be 2%; in experiment [2], 1%; in experiment [3], 22%; in experiment [4] it was 5%.
As for `CC1=C(C(=O)OC(C)(C)C)C(c2cccs2)NC(=O)N1C` (racemic), the inhibition in experiment [1] amounted to 12%; in experiment [2], 22%; in experiment [3] it was 24%; in experiment [4], 18%.
In the case of `CCOC(=O)C1=C(C)N(C)C(=O)NC1c1cccs1` (racemic), the inhibition in experiment [1] was 1%; in experiment [2], 2%; in experiment [4], 1%.
On to `CCCC(=O)C1=C(C)NC(=O)NC1c1ccsc1` (racemic), for which the inhibition in experiment [1] was 11%; in experiment [2], 1%; in experiment [3], 9%; in experiment [4] it was 6%.
`CC1=C(C(=O)OC(C)C)C(c2cccs2)NC(=O)N1C` (racemic): in experiment [2], the inhibition was 17%.
For the compound `CC1=C(C(=O)CC(C)C)C(c2cccs2)NC(=O)N1` (racemic), the inhibition was determined as 1% in experiment [1], 18% in experiment [2], 43% in experiment [3] (filed as antagonist) and 19% in experiment [4].
Turning to `CCCOC(=O)C1=C(C)NC(=S)NC1c1ccsc1` (racemic), the inhibition came out at 1% in experiment [1], 1% in experiment [2], 26% in experiment [3] and 5% in experiment [4].
For the compound `CCCOC(=O)C1=C(C)NC(=S)NC1c1ccoc1` (racemic), the inhibition in experiment [1] worked out at 2%; in experiment [2] it was 3%; in experiment [3] (filed as antagonist), 45%; in experiment [4] it was 4%.
The matching figures for `COC(=O)C1=C(C)NC(=O)NC1c1ccoc1` (racemic): 3%, 2%, 42% and 8%.
As for `CCCOC(=O)C1=C(C)NC(=O)NC1c1ccco1` (racemic), the inhibition in experiment [2] was 3%.
For `CC(=O)C1=C(C)NC(=O)NC1c1cccs1` (racemic), the inhibition amounted to 2% in experiment [1], 3% in experiment [2], 2% in experiment [3] and 11% in experiment [4].
Consider `COC(=O)C1=C(C)N(C)C(=O)NC1c1ccsc1` (racemic), for which the inhibition in experiment [1] is 13%; in experiment [2], 22%; in experiment [3], 26%; in experiment [4], 24%.
The matching figures for `CCOP(=O)(OCC)C1=C(C)NC(=O)NC1c1ccsc1` (racemic): 3%, 1%, 1% and 4%.
The like results for `CC1=C(C(=O)OCC(C)C)C(c2cccs2)NC(=O)N1C` (racemic) were, in that order, 1%, 5%, 2% and 9%.
As for `COC(=O)C1=C(C)NC(=O)NC1c1ccsc1` (racemic), the inhibition in experiment [1] is 2%; in experiment [2], 3%; in experiment [3], 36%; in experiment [4] it was 7%.
The like results for `COC(=O)C1=C(C)NC(=S)NC1c1cccs1` (racemic) were, in that order, 1%, 1%, 10% and 1%.
With `CC1=C(C(=O)C2CC2)C(c2cccs2)NC(=O)N1` (racemic), the inhibition in experiment [1] came to 1%; in experiment [2], 15%; in experiment [3] it was 1%; in experiment [4], 1%.
On to `CCCOC(=O)C1=C(C)NC(=S)NC1c1ccco1` (racemic), for which the inhibition was 2% in experiment [1], 1% in experiment [2], 46% in experiment [3] (filed as antagonist) and 1% in experiment [4].
Regarding `CC1=C(C(=O)OC(C)(C)C)C(c2ccco2)NC(=S)N1` (racemic), the inhibition in experiment [1] was 1%; in experiment [2] it was 9%; in experiment [3] it was 9%; in experiment [4], 3%.
For `CCC(CC)OC(=O)C1=C(C)NC(=O)NC1c1ccoc1` (racemic), the inhibition stood at 2% in experiment [1], 5% in experiment [2], 28% in experiment [3] and 17% in experiment [4].
The like results for `COC(=O)C1=C(C)N(C)C(=O)NC1c1cccs1` (racemic) were, in that order, 49%, 15%, 17% and 30%.
On to `CC1=C(C(=O)C2CC2)C(c2ccoc2)NC(=O)N1` (racemic), for which the inhibition came out at 1% in experiment [1], 16% in experiment [2], 10% in experiment [3] and 1% in experiment [4].
Turning to `CCN(CC)C(=O)C1=C(C)NC(=O)NC1c1ccoc1` (racemic), the inhibition was found to be 6% in experiment [1], 37% in experiment [2], 12% in experiment [3] and 15% in experiment [4].
The matching figures for `CCOP(=O)(OCC)C1=C(C)NC(=O)NC1c1ccoc1` (racemic): 8%, 2%, 3% and 1%.
The matching figures for `CCOP(=O)(OCC)C1=C(C)NC(=O)NC1c1ccco1` (racemic): 4%, 4%, 2% and 3%.
For `CC1=C(C(=O)OC(C)C)C(c2ccsc2)NC(=O)N1C` (racemic), the figures for the inhibition in experiment [1], in experiment [3] (filed as antagonist) and in experiment [4] were 22%, 51% and 35%, respectively.
As for `CCNC(=O)C1=C(C)NC(=O)NC1c1cccs1` (racemic), the inhibition in experiment [1] was found to be 1%; in experiment [2], 4%; in experiment [3] it was 1%; in experiment [4] it was 1%.
For the compound `CCC(C)OC(=O)C1=C(C)NC(=O)NC1c1ccsc1` (racemic), the inhibition worked out at 1% in experiment [1], 7% in experiment [2], 39% in experiment [3] and 5% in experiment [4].
For `CC1=C(C(=O)OC(C)C)C(c2ccoc2)NC(=O)N1C` (racemic), the inhibition in experiment [3] is 37%.
As for `CCOC(=O)C1=C(C)N(C)C(=O)NC1c1ccsc1` (racemic), the inhibition was determined as 23% in experiment [1], 53% in experiment [3] (filed as antagonist) and 32% in experiment [4].
On to `CCOC(=O)C1=C(C)NC(=O)NC1c1cccs1` (racemic), for which the inhibition in experiment [3] (filed as antagonist) came to 41%.
As to `CCOC(=O)C1=C(C)N(C)C(=O)NC1c1ccco1` (racemic), the inhibition in experiment [1] was 1%.
Consider `CC1=C(C(=O)OC(C)C)C(c2ccco2)NC(=O)N1C` (racemic), for which the inhibition in experiment [1] came to 37%.
